Assay results reported in ChEMBL document CHEMBL1671716, “Antimicrobial susceptibility patterns for recent clinical isolates of anaerobic bacteria in South Korea” (2010).
≈ marks a conversion by molar mass, not a printed value.

Key:
[1] = test system: Bacteroides caccae; assay: Antimicrobial activity against Bacteroides caccae after 48 hrs by agar dilution method; type: functional
How it was run: (§1)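 MICs on clinical anaerobe isolates by the CLSI agar dilution method. Inoculum of 10^5 CFU applied with a Steers replicator. Plates incubated 48 h at 37°C in an anaerobic chamber.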

[2] = test system: Parabacteroides distasonis; assay: Antimicrobial activity against Bacteroides distasonis after 48 hrs by agar dilution method; type: functional; how it was run: as §1
[3] = test system: Phocaeicola vulgatus; assay: Antimicrobial activity against Bacteroides vulgatus after 48 hrs by agar dilution method; type: functional; how it was run: as §1
[4] = test system: Phocaeicola vulgatus; assay: Antimicrobial activity against Bacteroides vulgatus after 48 hrs by agar dilution method in presence of 4 ug/ml beta-lactamase inhibitor Tazobactam; type: functional
How it was run: (§2)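 MICs by CLSI agar dilution for piperacillin combined with tazobactam, with tazobactam held constant at 4 μg/ml. Clinical anaerobe isolates inoculated at 10^5 CFU by Steers replicator. Plates kept in an anaerobic chamber at 37°C for 48 h.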

[5] = test system: Bacteroides ovatus; assay: Antimicrobial activity against Bacteroides ovatus after 48 hrs by agar dilution method; type: functional; how it was run: as §1
[6] = test system: Bacteroides fragilis; assay: Antimicrobial activity against Bacteroides fragilis assessed as percent susceptible isolates after 48 hrs by agar dilution method in presence of 4 ug/ml beta-lactamase inhibitor Tazobactam; type: functional
[7] = test system: Bacteroides fragilis; assay: Antimicrobial activity against Bacteroides fragilis assessed as percent resistant isolates after 48 hrs by agar dilution method; type: functional
How it was run: (§3)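 CLSI agar dilution on recent Korean clinical anaerobe isolates. Inoculum 10^5 CFU per spot by replicator. Plates incubated in an anaerobic chamber at 37°C for 48 h. For piperacillin plus tazobactam, tazobactam was held constant at 4 μg/ml. Resistance and susceptibility rates derived from MICs.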

[8] = test system: Bacteroides thetaiotaomicron; assay: Antimicrobial activity against Bacteroides thetaiotaomicron assessed as percent susceptible isolates after 48 hrs by agar dilution method; type: functional
[9] = test system: Bacteroides caccae; assay: Antimicrobial activity against Bacteroides caccae assessed as percent susceptible isolates after 48 hrs by agar dilution method; type: functional
[10] = test system: Phocaeicola vulgatus; assay: Antimicrobial activity against Bacteroides vulgatus assessed as percent susceptible isolates after 48 hrs by agar dilution method; type: functional
[11] = test system: Bacteroides ovatus; assay: Antimicrobial activity against Bacteroides ovatus assessed as percent susceptible isolates after 48 hrs by agar dilution method in presence of 4 ug/ml beta-lactamase inhibitor Tazobactam; type: functional
[12] = test system: Prevotella intermedia; assay: Antimicrobial activity against Prevotella intermedia after 48 hrs by agar dilution method; type: functional
How it was run: (§4)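 CLSI agar dilution (M11-A7); inoculum 10^5 CFU applied by replicator; plates incubated anaerobically 48 h at 37°C. For piperacillin-tazobactam, tazobactam held constant at 4 μg/ml.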

[13] = test system: Prevotella bivia; assay: Antimicrobial activity against Prevotella bivia after 48 hrs by agar dilution method; type: functional; how it was run: as §4
[14] = test system: Hoylesella oralis; assay: Antimicrobial activity against Prevotella oralis after 48 hrs by agar dilution method in presence of 4 ug/ml beta-lactamase inhibitor Tazobactam; type: functional; how it was run: as §4
[15] = test system: Prevotella intermedia; assay: Antimicrobial activity against Prevotella intermedia assessed as percent susceptible isolates after 48 hrs by agar dilution method; type: functional; how it was run: as §4
[16] = test system: Prevotella bivia; assay: Antimicrobial activity against Prevotella bivia assessed as percent susceptible isolates after 48 hrs by agar dilution method; type: functional; how it was run: as §4
[17] = test system: Prevotella buccae; assay: Antimicrobial activity against Prevotella buccae assessed as percent susceptible isolates after 48 hrs by agar dilution method; type: functional, Segatella buccae; how it was run: as §4
[18] = test system: Prevotella buccae; assay: Antimicrobial activity against Prevotella buccae assessed as percent susceptible isolates after 48 hrs by agar dilution method in presence of 4 ug/ml beta-lactamase inhibitor Tazobactam; type: functional, Segatella buccae; how it was run: as §4
[19] = test system: Hoylesella oralis; assay: Antimicrobial activity against Prevotella oralis assessed as percent resistant isolates after 48 hrs by agar dilution method; type: functional; how it was run: as §3
[20] = test system: Fusobacterium mortiferum; assay: Antimicrobial activity against Fusobacterium mortiferum after 48 hrs by agar dilution method; type: functional; how it was run: as §4
[21] = test system: Parvimonas micra; assay: Antimicrobial activity against Peptostreptococcus micros after 48 hrs by agar dilution method in presence of 4 ug/ml beta-lactamase inhibitor Tazobactam; type: functional; how it was run: as §4
[22] = test system: Parvimonas micra; assay: Antimicrobial activity against Peptostreptococcus micros assessed as percent susceptible isolates after 48 hrs by agar dilution method; type: functional; how it was run: as §3
[23] = test system: Anaerococcus prevotii; assay: Antimicrobial activity against Anaerococcus prevotii after 48 hrs by agar dilution method in presence of 4 ug/ml beta-lactamase inhibitor Tazobactam; type: functional; how it was run: as §2
[24] = test system: Peptoniphilus asaccharolyticus; assay: Antimicrobial activity against Peptoniphilus asaccharolyticus after 48 hrs by agar dilution method; type: functional; how it was run: as §4
[25] = test system: Finegoldia magna; assay: Antimicrobial activity against Finegoldia magna after 48 hrs by agar dilution method; type: functional; how it was run: as §4
[26] = test system: Clostridium perfringens; assay: Antimicrobial activity against Clostridium perfringens after 48 hrs by agar dilution method; type: functional
[27] = test system: Clostridium perfringens; assay: Antimicrobial activity against Clostridium perfringens assessed as percent susceptible isolates after 48 hrs by agar dilution method; type: functional
[28] = test system: Clostridium perfringens; assay: Antimicrobial activity against Clostridium perfringens assessed as percent susceptible isolates after 48 hrs by agar dilution method in presence of 4 ug/ml beta-lactamase inhibitor Tazobactam; type: functional; how it was run: as §3
[29] = test system: Clostridioides difficile; assay: Antimicrobial activity against Clostridium difficile after 48 hrs by agar dilution method; type: functional
[30] = test system: Actinomyces israelii; assay: Antimicrobial activity against Actinomyces israelii after 48 hrs by agar dilution method; type: functional; how it was run: as §1
[31] = test system: Actinomyces israelii; assay: Antimicrobial activity against Actinomyces israelii assessed as percent resistant isolates after 48 hrs by agar dilution method in presence of 4 ug/ml beta-lactamase inhibitor Tazobactam; type: functional; how it was run: as §3
[32] = test system: Schaalia meyeri; assay: Antimicrobial activity against Actinomyces meyeri after 48 hrs by agar dilution method; type: functional; how it was run: as §1
[33] = test system: Schaalia meyeri; assay: Antimicrobial activity against Actinomyces meyeri assessed as percent resistant isolates after 48 hrs by agar dilution method; type: functional; how it was run: as §3
[34] = test system: Schaalia meyeri; assay: Antimicrobial activity against Actinomyces meyeri assessed as percent resistant isolates after 48 hrs by agar dilution method in presence of 4 ug/ml beta-lactamase inhibitor Tazobactam; type: functional; how it was run: as §3
[35] = test system: Actinomyces naeslundii; assay: Antimicrobial activity against Actinomyces naeslundii assessed as percent resistant isolates after 48 hrs by agar dilution method; type: functional; how it was run: as §3
[36] = test system: Actinomyces naeslundii; assay: Antimicrobial activity against Actinomyces naeslundii assessed as percent resistant isolates after 48 hrs by agar dilution method in presence of 4 ug/ml beta-lactamase inhibitor Tazobactam; type: functional; how it was run: as §3
[37] = test system: Bifidobacterium adolescentis; assay: Antimicrobial activity against Bifidobacterium adolescentis after 48 hrs by agar dilution method; type: functional; how it was run: as §1
[38] = test system: Eggerthella lenta; assay: Antimicrobial activity against Eubacterium lentum assessed as percent susceptible isolates after 48 hrs by agar dilution method; type: functional; how it was run: as §4
[39] = test system: Eggerthella lenta; assay: Antimicrobial activity against Eubacterium lentum assessed as percent resistant isolates after 48 hrs by agar dilution method; type: functional; how it was run: as §3
[40] = test system: Eubacterium sp.; assay: Antimicrobial activity against Eubacterium sp. after 48 hrs by agar dilution method; type: functional; how it was run: as §4
[41] = test system: Eubacterium sp.; assay: Antimicrobial activity against Eubacterium sp. assessed as percent resistant isolates after 48 hrs by agar dilution method in presence of 4 ug/ml beta-lactamase inhibitor Tazobactam; type: functional; how it was run: as §3

CCN1CCN(C(=O)N[C@@H](C(=O)N[C@@H]2C(=O)N3[C@@H]2SC(C)(C)[C@@H]3C(=O)O)c2ccccc2)C(=O)C1=O [PIPERACILLIN]
MIC50 [1]: 128 µg/mL (≈ 247 µM) | MIC90 [1]: > 256 µg/mL | MIC50 [2]: 128 µg/mL (≈ 247 µM) | MIC90 [2]: > 256 µg/mL | MIC50 [3]: 128 µg/mL (≈ 247 µM) | MIC90 [3]: > 256 µg/mL | MIC50 [4]: 8 µg/mL | MIC90 [4]: 64 µg/mL | MIC50 [5]: 128 µg/mL (≈ 247 µM) | MIC90 [5]: > 256 µg/mL | Activity [6]: 97% | Activity [7]: 27% | Activity [8]: 42% | Activity [9]: 42% | Activity [10]: 42% | Activity [11]: 89% | MIC50 [12]: 8 µg/mL (≈ 15.5 µM) | MIC90 [12]: 16 µg/mL (≈ 30.9 µM) | MIC50 [13]: 16 µg/mL (≈ 30.9 µM) | MIC90 [13]: 128 µg/mL (≈ 247 µM) | MIC50 [14]: ≤ 0.03 µg/mL | MIC90 [14]: 4 µg/mL | Activity [15]: 100% | Activity [16]: 78% | Activity [17]: 78% | Activity [18]: 100% | Activity [19]: 11% | MIC [20]: 0.06 µg/mL (≈ 0.116 µM) | MIC50 [21]: 0.25 µg/mL | MIC90 [21]: 16 µg/mL | Activity [22]: 0% | MIC50 [23]: 0.125 µg/mL | MIC90 [23]: 0.125 µg/mL | MIC50 [24]: ≤ 0.06 µg/mL | MIC90 [24]: ≤ 0.06 µg/mL | MIC50 [25]: ≤ 0.06 µg/mL | MIC90 [25]: 0.125 µg/mL (≈ 0.242 µM) | MIC50 [26]: 0.25 µg/mL (≈ 0.483 µM) | MIC90 [26]: 0.5 µg/mL (≈ 0.966 µM) | Activity [27]: 100% | Activity [28]: 100% | MIC50 [29]: 4 µg/mL (≈ 7.73 µM) | MIC90 [29]: 8 µg/mL (≈ 15.5 µM) | MIC50 [30]: 1 µg/mL (≈ 1.93 µM) | MIC90 [30]: 8 µg/mL (≈ 15.5 µM) | Activity [31]: 0% | MIC50 [32]: 1 µg/mL (≈ 1.93 µM) | MIC90 [32]: 8 µg/mL (≈ 15.5 µM) | Activity [33]: 0% | Activity [34]: 0% | Activity [35]: 0% | Activity [36]: 0% | MIC50 [37]: 1 µg/mL (≈ 1.93 µM) | MIC90 [37]: 8 µg/mL (≈ 15.5 µM) | Activity [38]: 92% | Activity [39]: 0% | MIC50 [40]: 1 µg/mL (≈ 1.93 µM) | MIC90 [40]: 8 µg/mL (≈ 15.5 µM) | Activity [41]: 0%
